Data taken from ChEMBL document CHEMBL3826892, “Second-Generation Phenylthiazole Antibiotics with Enhanced Pharmacokinetic Properties” (J Med Chem, 2016).
Values after ≈ are worked out from the molar mass of the structure shown.

Key:
Staphylococcus aureus [1] = assay: Antimicrobial activity against methicillin-resistant Staphylococcus aureus RCMB 2658 clinical isolate after 20 hrs by broth microdilution method; assay type: functional; settings: RCMB 2658, 20 h
Summary of the method: (§1)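 CLSI broth microdilution in cation-adjusted Mueller Hinton broth. Compounds were serially diluted in triplicate and plates held at 37 °C for 20 h. MIC was taken by eye as the lowest concentration with no visible growth, and the average of the triplicate determinations is reported.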

Staphylococcus aureus [2] = assay: Bactericidal activity against methicillin-resistant Staphylococcus aureus USA300 assessed as time required to reduce bacterial inoculum to zero colony forming units at 3 times MIC by time kill assay; assay type: functional
Summary of the method: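 Samples taken at 2, 4, 6, 8, 10, 12 and 24 h were serially diluted in PBS and plated on trypticase soy agar. Viable CFU/mL were counted after at least 16 h at 37 °C.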

HaCaT [3] = assay: Cytotoxicity against human HaCaT cells assessed as cell viability up to 16 ug/ml after 2 hrs by MTS assay; assay type: cell-based
Summary of the method: (§2)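 HaCaT keratinocytes were grown in DMEM with 10% FBS at 37 °C, 5% CO₂. They were exposed in triplicate to 8–256 μg/mL for 2 h, then MTS was added. Background-corrected absorbance was expressed as % viability relative to a DMSO vehicle control.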

Staphylococcus aureus [4] = assay: Potency index, ratio of vancomycin MIC to compound MIC for methicillin-resistant Staphylococcus aureus RCMB 2658 clinical isolate; assay type: functional
[5] = Aqueous solubility of the compound in PBS after 2 hrs by turbidity assay; assay type: physicochemical
Summary of the method: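 Serial dilutions were made […] and diluted 100-fold into PBS. After 2 h, turbidity was read at 540 nm with pre-addition background subtracted. Turbidity was taken as absorbance > blank mean + 3 SD. Solubility limit is the highest concentration with no turbidity.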

Staphylococcus aureus [6] = assay: Antimicrobial activity against methicillin-resistant Staphylococcus aureus NRS119 clinical isolate after 20 hrs by broth microdilution method; assay type: functional; settings: NRS119, 20 h; summary of the method: as §1
[7] = AUClast in Sprague-Dawley rat plasma at 50 mg/kg administered via oral gavage measured 24 hrs post dose by LC/MS/MS analysis; assay type: ADME, organism-based; set-up: dose 50 mg/kg, time 0 - last, route oral
Summary of the method: (§3)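 Male naive Sprague-Dawley rats (n = 3) received a single 50 mg/kg oral gavage dose in 5% ethanol, 45% PEG 400, 50% water. Blood was collected into EDTA-K2 tubes over 24 h post dose. Plasma was protein-precipitated with acetonitrile and parent was quantified by LC/MS/MS to derive PK parameters.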

[8] = Cmax in Sprague-Dawley rat plasma at 50 mg/kg administered via oral gavage measured 24 hrs post dose by LC/MS/MS analysis; assay type: ADME, organism-based; set-up: dose 50 mg/kg, route oral; summary of the method: as §3
Staphylococcus aureus [9] = assay: Antimicrobial activity against vancomycin-resistant Staphylococcus aureus 10 clinical isolate after 20 hrs by broth microdilution method; assay type: functional; settings: isolate 10, 20 h; summary of the method: as §1
[10] = Ratio of non toxic dose for cytotoxicity against human HaCaT cells to MIC for methicillin-resistant Staphylococcus aureus RCMB 2658 clinical isolate; assay type: toxicity, cell-based
Summary of the method: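 HaCaT keratinocytes in DMEM with 10% FBS at 37 °C, 5% CO2, exposed for 2 h to 8–256 μg/mL, then MTS read-out. Viability is given as a percentage of the DMSO control, in triplicate. The highest non-toxic concentration is divided by the MRSA MIC.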

Staphylococcus aureus [11] = assay: Antimicrobial activity against methicillin-resistant Staphylococcus aureus USA400 NRS123 clinical isolate after 20 hrs by broth microdilution method; assay type: functional; settings: USA400 NRS123, 20 h; summary of the method: as §1
[12] = Apparent permeability across apical to basolateral side in human Caco2 cells at pH 6.5 after 2 hrs by LC/MS/MS analysis; assay type: ADME, cell-based; settings: Caco-2, pH 6.5
Summary of the method: (§4)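 Caco-2 cells were grown and differentiated for 3 weeks, fed every 2 days. Compound was added to the apical or basolateral side and measured on the opposite side after 2 h by LC/MS/MS. Apical buffer was pH 6.5 transport buffer (glucose, 10 mM HEPES, HBSS) with 100 μM Lucifer yellow; basolateral buffer was pH 7.4. Lucifer yellow fluorescence checked monolayer integrity. Papp = (dQ/dt)/C₀A; efflux ratio = Papp(B→A)/Papp(A→B).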

Staphylococcus aureus [13] = assay: Antimicrobial activity against methicillin-resistant Staphylococcus aureus USA100 NRS382 clinical isolate after 20 hrs by broth microdilution method; assay type: functional; settings: USA100 NRS382, 20 h; summary of the method: as §1
Enterococcus faecium [14] = assay: Bactericidal activity against vancomycin-resistant Enterococcus faecium ATCC 700221 after 20 hrs by broth microdilution method; assay type: functional; settings: ATCC 700221, 20 h
Staphylococcus aureus [15] = assay: Antimicrobial activity against methicillin-resistant Staphylococcus aureus USA200 NRS383 clinical isolate after 20 hrs by broth microdilution method; assay type: functional; settings: USA200 NRS383, 20 h; summary of the method: as §1
Enterococcus faecium [16] = assay: Antimicrobial activity against vancomycin-resistant Enterococcus faecium ATCC 700221 after 20 hrs by broth microdilution method; assay type: functional; settings: ATCC 700221, 20 h; summary of the method: as §1
Staphylococcus aureus [17] = assay: Antimicrobial activity against methicillin-sensitive Staphylococcus aureus NRS72 clinical isolate after 20 hrs by broth microdilution method; assay type: functional; settings: NRS72, 20 h; summary of the method: as §1
Staphylococcus aureus [18] = assay: Bactericidal activity against methicillin-resistant Staphylococcus aureus USA300 NRS384 clinical isolate after 20 hrs by broth microdilution method; assay type: functional; settings: USA300 NRS384, 20 h
Staphylococcus aureus [19] = assay: Bactericidal activity against methicillin-resistant Staphylococcus aureus USA100 NRS382 clinical isolate after 20 hrs by broth microdilution method; assay type: functional; settings: USA100 NRS382, 20 h
Staphylococcus aureus [20] = assay: Antimicrobial activity against methicillin-resistant Staphylococcus aureus USA300 NRS384 clinical isolate after 20 hrs by broth microdilution method; assay type: functional; settings: USA300 NRS384, 20 h; summary of the method: as §1
[21] = Efflux ratio of apparent permeability from basolateral to apical side over apical to basolateral side in human Caco2 cells after 2 hrs by LC/MS/MS analysis; assay type: ADME, cell-based; settings: Caco-2; summary of the method: as §4
Staphylococcus aureus [22] = assay: Bactericidal activity against methicillin-sensitive Staphylococcus aureus NRS72 clinical isolate after 20 hrs by broth microdilution method; assay type: functional; settings: NRS72, 20 h
[23] = Total AUC in Sprague-Dawley rat plasma at 50 mg/kg administered via oral gavage measured 24 hrs post dose by LC/MS/MS analysis; assay type: ADME, organism-based; set-up: dose 50 mg/kg, route oral, time AUCmax; summary of the method: as §3
Staphylococcus aureus [24] = assay: Bactericidal activity against vancomycin-resistant Staphylococcus aureus 10 clinical isolate after 20 hrs by broth microdilution method; assay type: functional; settings: isolate 10, 20 h
Rattus norvegicus [25] = assay: Elimination rate constant in Sprague-Dawley rat plasma at 50 mg/kg administered via oral gavage by LC/MS/MS analysis; assay type: ADME, organism-based; settings: in vivo; summary of the method: as §3
Staphylococcus aureus [26] = assay: Bactericidal activity against methicillin-resistant Staphylococcus aureus NRS119 clinical isolate after 20 hrs by broth microdilution method; assay type: functional; settings: NRS119, 20 h
[27] = Mean residence time in Sprague-Dawley rat plasma at 50 mg/kg administered via oral gavage measured 24 hrs post dose by LC/MS/MS analysis; assay type: ADME, organism-based; summary of the method: as §3
HaCaT [28] = assay: Cytotoxicity against human HaCaT cells assessed as cell viability up to 64 ug/ml after 2 hrs by MTS assay; assay type: cell-based; summary of the method: as §2
Staphylococcus aureus [29] = assay: Bactericidal activity against methicillin-resistant Staphylococcus aureus USA400 NRS123 clinical isolate after 20 hrs by broth microdilution method; assay type: functional; settings: USA400 NRS123, 20 h
[30] = Apparent permeability across basolateral to apical side in human Caco2 cells at pH 7.4 after 2 hrs by LC/MS/MS analysis; settings: Caco-2, pH 7.4
[31] = Tmax in Sprague-Dawley rat plasma at 50 mg/kg administered via oral gavage measured 24 hrs post dose by LC/MS/MS analysis; assay type: ADME, organism-based; summary of the method: as §3
Staphylococcus aureus [32] = assay: Bactericidal activity against methicillin-resistant Staphylococcus aureus USA200 NRS383 clinical isolate after 20 hrs by broth microdilution method; assay type: functional; settings: USA200 NRS383, 20 h
Rattus norvegicus [33] = assay: Half life in Sprague-Dawley rat plasma at 50 mg/kg administered via oral gavage measured 24 hrs post dose by LC/MS/MS analysis; assay type: ADME, organism-based; settings: in vivo; summary of the method: as §3

CCCCc1ccc(-c2nc(C)c(/C(C)=N/NC(=N)N)s2)cc1
MIC (Staphylococcus aureus [1]): 4.8 µg/mL (≈ 14.6 µM)
Time (Staphylococcus aureus [2]): 6 h
Activity (HaCaT [3]): Non-toxic

Cc1nc(-c2ccc(C3=CCCCC3)cc2)sc1-c1ccnc(N)n1
Ratio (Staphylococcus aureus [4]): 1
MIC (Staphylococcus aureus [1]): 0.78 µg/mL (≈ 2.24 µM)
solubility kinetic at 2 h [5]: 37 µM (≈ 12.9 µg/mL)

CCCCc1ccc(-c2nc(C)c(-c3ccnc(N=C(N(C)C)N(C)C)n3)s2)cc1
MIC (Staphylococcus aureus [1]): > 25 µg/mL

Cc1nc(-c2ccc(C3=CCCCCC3)cc2)sc1-c1ccnc(N)n1
MIC (Staphylococcus aureus [1]): 3.12 µg/mL (≈ 8.61 µM)

CCCCc1ccc(-c2nc(C)c(-c3ccnc(NN)n3)s2)cc1
MIC (Staphylococcus aureus [6]): 2 µg/mL (≈ 5.89 µM)
AUC(0-t) at 24 h [7]: 83200 ng·h/mL
Cmax [8]: 9330 ng/mL
MIC (Staphylococcus aureus [9]): 1 µg/mL (≈ 2.95 µM)
selectivity ratio [10]: 160
MIC (Staphylococcus aureus [11]): 2 µg/mL (≈ 5.89 µM)
Papp A→B at 2 h [12]: 1.6 ×10⁻⁶ cm/s
MIC (Staphylococcus aureus [13]): 2 µg/mL (≈ 5.89 µM)
MBC (Enterococcus faecium [14]): 8 µg/mL (≈ 23.6 µM)
MIC (Staphylococcus aureus [15]): 2 µg/mL (≈ 5.89 µM)
MIC (Enterococcus faecium [16]): 2 µg/mL (≈ 5.89 µM)
MIC (Staphylococcus aureus [17]): 2 µg/mL (≈ 5.89 µM)
MBC (Staphylococcus aureus [18]): 2 µg/mL (≈ 5.89 µM)
MBC (Staphylococcus aureus [19]): 4 µg/mL (≈ 11.8 µM)
MIC (Staphylococcus aureus [20]): 2 µg/mL (≈ 5.89 µM)
efflux ratio at 2 h [21]: 1.8
MIC (Staphylococcus aureus [1]): 0.4 µg/mL (≈ 1.18 µM)
MBC (Staphylococcus aureus [22]): 8 µg/mL (≈ 23.6 µM)
AUC at 24 h [23]: 100000 ng·h/mL
MBC (Staphylococcus aureus [24]): 2 µg/mL (≈ 5.89 µM)
Kel (Rattus norvegicus [25]): 0.19 h⁻¹
solubility kinetic at 2 h [5]: 55 µM (≈ 18.7 µg/mL)
Time (Staphylococcus aureus [2]): 2 h
MBC (Staphylococcus aureus [26]): 2 µg/mL (≈ 5.89 µM)
MRT [27]: 7.74 h
Activity (HaCaT [28]): Non-toxic
MBC (Staphylococcus aureus [29]): 2 µg/mL (≈ 5.89 µM)
Papp B→A at 2 h [30]: 2.8 ×10⁻⁶ cm/s
Tmax [31]: 4.67 h
MBC (Staphylococcus aureus [32]): 2 µg/mL (≈ 5.89 µM)
t1/2 (Rattus norvegicus [33]): 8.24 h

CCCCc1ccc(-c2nc(C)c(-c3ccnc(N4CCCC4)n3)s2)cc1
MIC (Staphylococcus aureus [1]): > 25 µg/mL

CCCCc1ccc(-c2nc(C)c(-c3ccn4ncnc4n3)s2)cc1
MIC (Staphylococcus aureus [1]): > 25 µg/mL

CCCCc1ccc(-c2nc(C)c(-c3ccnc(NC#N)n3)s2)cc1
MIC (Staphylococcus aureus [1]): 18.7 µg/mL (≈ 53.5 µM)

Cc1nc(-c2ccc(-c3ccsc3)cc2)sc1-c1ccnc(N)n1
MIC (Staphylococcus aureus [1]): 6.25 µg/mL (≈ 17.8 µM)
solubility kinetic at 2 h [5]: 8.5 µM (≈ 2.98 µg/mL)

CCCCc1ccc(-c2nc(C)c(-c3ccnc(NC)n3)s2)cc1
MIC (Staphylococcus aureus [1]): > 25 µg/mL

CCCCc1ccc(-c2nc(C)c(-c3ccnc(NC(=N)N)n3)s2)cc1
MIC (Staphylococcus aureus [1]): 1.56 µg/mL (≈ 4.26 µM)

Cc1nc(-c2ccc(/C=C/C3CCCCC3)cc2)sc1-c1ccnc(N)n1
MIC (Staphylococcus aureus [1]): 3.12 µg/mL (≈ 8.29 µM)

CCCCc1ccc(-c2nc(C)c(-c3ccnc(-c4cccnc4)n3)s2)cc1
MIC (Staphylococcus aureus [1]): 17.2 µg/mL (≈ 44.5 µM)

Cc1nc(-c2ccc(C=C3CCCCC3)cc2)sc1-c1ccnc(N)n1
MIC (Staphylococcus aureus [1]): 1.56 µg/mL (≈ 4.3 µM)
